In the library only some 3.1% were active in any assay of this set; here they are far more common.
PHOSPHO1 block – inhibitors of human PHOSPHO1 phosphatase. recombinant PHOSPHO1, absorbance phosphatase assay. inhibition, % at 13.3 µM. actives 1.1% (n = 290,000); in the data active means inhibition above about 60%
Target sequence (Q8TCT1 whole entry, looked up): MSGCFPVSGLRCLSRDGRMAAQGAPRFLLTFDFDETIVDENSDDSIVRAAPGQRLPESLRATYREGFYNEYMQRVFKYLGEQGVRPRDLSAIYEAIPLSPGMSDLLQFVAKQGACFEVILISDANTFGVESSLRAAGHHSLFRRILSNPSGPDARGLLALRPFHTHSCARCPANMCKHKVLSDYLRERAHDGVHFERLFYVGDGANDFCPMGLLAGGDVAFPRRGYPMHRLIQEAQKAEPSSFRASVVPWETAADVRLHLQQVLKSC
core dimer inh – HCV core protein dimerization inhibition; inhibition, % at 5 µM; AID 1899; TR-FRET GST/Flag-core106 dimerization, 1536-well; actives 0.33% (n = 300,000);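 active means inhibition above the mean of all tested compounds plus 3 SD, set per screening campaign, cut at about 45% in these data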
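Material: GST/Flag-tagged HCV core106 proteins. Incubation: 4 h, 22.5 °C incubation. Read-out basis: inhibition (%) from 671 over 617 nm ratio. Measured by: TR-FRET, excitation 340 nm, emission 617 and 671 nm.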
IMP-1 inhibitor – inhibitors of Pseudomonas aeruginosa IMP-1 metallo-beta-lactamase. actives 0.45% (n = 290,000). purified IMP-1, nitrocefin hydrolysis, epi-absorbance fluorescence. inhibition, % at 5.6 µM. AID 1556;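 active means inhibition above the mean plus 3 SD of all compounds in the same screening run, cut at about 4.5% in these data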;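 further: 0% = IMP-1 with DMSO and 100% = DMSO wells lacking enzyme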
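System: Purified IMP-1 | Read-out basis: Percent enzyme inhibition | Controls: IMP-1 with DMSO as 0%, enzyme-free DMSO as 100% | Replicates: One well per compound | Doses: 5.6 µM nominal single concentration | Detection: Epi-absorbance fluorescence, 480 nm excitation, 530 nm emission | Incubation: 25 °C, 15 min preincubation, 25 min reaction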
VIM-2 inh – blocks Pseudomonas aeruginosa VIM-2 metallo-beta-lactamase. purified VIM-2, nitrocefin hydrolysis, epi-absorbance fluorescence. inhibition, % at 5.6 µM. actives 0.89% (n = 290,000). AID 1527;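 active means inhibition above the mean of all tested compounds plus 3 SD, cutoff set per screening run, cut at about 7.5% in these data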;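 further: red hydrolysis product quenches plate fluorescence so inhibitors raise well fluorescence; 0% = enzyme with DMSO and 100% = DMSO without enzyme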
SUMO HTRF inh – blocks human SUMOylation mediated by UBC9. P63279. HTRF SUMOylation assay, SAE1/SAE2 + UBC9, in vitro. inhibition, % at 35 µM. actives 0.36% (n = 290,000). AID 2006; in the data active means inhibition above about 50%, passing the limit was not always enough
Target sequence (P63279 whole entry, looked up): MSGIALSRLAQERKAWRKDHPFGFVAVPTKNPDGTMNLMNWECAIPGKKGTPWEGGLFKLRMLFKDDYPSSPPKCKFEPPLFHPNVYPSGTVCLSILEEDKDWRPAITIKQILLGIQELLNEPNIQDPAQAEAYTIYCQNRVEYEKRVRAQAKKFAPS
HCV NS3 hel inh – blocks Hepatitis C virus NS3 helicase unwinding; NS3 helicase DNA unwinding, Cy5 molecular beacon fluorescence; inhibition, % at 10.9 µM; actives 0.56% (n = 290,000); AID 1800;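 active means inhibition above the mean of all tested compounds plus 3 SD, set per campaign, cut at about 35% in these data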;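 further: 0% = DMSO wells and 100% = thioflavine S control wells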
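System: NS3 helicase fragment of HCV / Schedule: 1 h at 25 °C / Control set: DMSO alone as 0% and 110 µM thioflavine S as 100% / Reagent: Cy5/quencher beacon DNA duplex and ATP to start / Technique: Cy5 fluorescence / Replication: singlicate / Evaluation: % inhibition of end-to-start signal ratio versus controls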
Numbers without * were called inactive; x = no result shown; ! = not active in a repeat.

SMILES | PHOSPHO1 block | core dimer inh | IMP-1 inhibitor | VIM-2 inh | SUMO HTRF inh | HCV NS3 hel inh
CSc1nc(N)c(NC(=O)c2ccc(Br)o2)c(=O)[nH]1 | 66* | 1 | -2 | -3 | -4 | 10
CCOC(=O)C[n+]1c(C)sc2ccc(OC)cc21 | 92* | 3 | -3 | -2 | 19 | 0
NC(=S)N/N=C1/CCSc2ccc3ccccc3c21 | -7 | 2 | -6 | -1 | 6 | -11
CCOC(=O)N1CCN(C(=O)c2ccc(SC)cc2OC)CC1 | 18 | 1 | -2 | -3 | 6 | 6
CCN1CCN(C(=O)C2CCN(c3nnc(C)c4c(C)n(-c5ccc(C)cc5)nc34)CC2)CC1 | 24 | -2 | 1 | 9.1* | 14 | -8
Cc1cc2oc(=O)cc(CN3CCCCC3)c2cc1O | 61* | 2 | -3 | 0 | 9 | 4
CC1CN(C(=O)C2CCCC2)C(C)CN1C(=O)C1CCCC1 (stereo unspecified) | 60* | -10 | -5 | 1 | -3 | -2
CCN(CC)Cc1cc2[nH]c3c4ccc(Cl)cc4ncc3c2cc1OC | -5 | x | -4 | -1 | 39 | -26
CCc1cc2c(SCc3nc4sc(C(C)=O)c(C)c4c(=O)[nH]3)ncnc2s1 | -23 | 21 | -3 | -2 | 8 | 5
COc1ccc(C2C(C(C)=O)=C(C)N=c3s/c(=C\c4ccc5c(c4)OCO5)c(=O)n32)c(OC)c1 (stereo unspecified) | x | 12 | -7 | -5 | x | -5
CC(=O)c1csc(CS(=O)(=O)c2ccccn2)n1 | 61* | 1 | -2 | -3 | -1 | 14
CC(C)S(=O)(=O)N1CCCC(C(=O)c2cccc(Cl)c2)C1 (stereo unspecified) | 22 | -4 | 40* | 1 | 4 | 21
Cc1cc(C)c[n+](-c2nc([O-])sc2C=O)c1 | 96* | -4 | -3 | -2 | 2 | 4
COC(=O)c1c(C(=O)OC)c(-c2ccc(C)cc2)n2c1CCC2 | 25 | 7 | -3 | -2 | 18 | -1
O=C(O)/C(=C\c1ccccc1OC(F)F)c1ccc(-c2ccccc2)cc1 | 28 | 16 | 7.3* | -2 | 29 | 1
CC(=O)N1CC(C)Oc2ccc(S(=O)(=O)NC(CC(=O)O)c3ccccc3C)cc21 (stereo unspecified) | 65* | -16 | -2 | -2 | 5 | 1
Cc1nnc(SCC(=O)n2c3c(c4ccccc42)CCCC3)s1 | -2 | 2 | -1 | 9.8* | -9 | 8
COc1ccc(Cl)cc1-c1n[nH]c(=S)n1C1CCCCC1 | 97* | 9 | -4 | -3 | -6 | 2
COc1ccc(CN2CCN(c3nc4ccccc4s3)CC2)cc1 | 32 | x | 1 | 0 | -12 | 23
O=C(Cc1cc(=O)[nH][nH]1)N/N=C/c1c(Cl)cccc1Cl | -9 | -4 | 7.5*! | 2 | -14 | 23
COc1ccc2c(c1)c(=O)oc1c(C)c(OCc3cc(C(=O)O)oc3C)ccc12 | 23 | 13 | -3 | -4 | 70* | 12
CCOC(=O)CC1(NC(=O)C2CCC(=O)N(Cc3ccccc3F)C2)CCCCC1 (stereo unspecified) | -11 | -7 | 2 | 2 | -12 | 22
CCC1(N(C(C)=O)c2ccc(OC)cc2)C(=O)c2ccccc2C1=O | -11 | -5 | 21* | 0 | 26 | 8
COC(=O)c1cc(NS(=O)(=O)c2ccc(NC(C)=O)cc2)ccc1Cl | 24 | 0 | 0 | 1 | 26 | -6
Oc1ccc2ccccc2c1/C=N/c1nc2c(s1)CCCC2 | 76* | 10 | 0 | -2 | 15 | -2
SMILES | PHOSPHO1 block | core dimer inh | IMP-1 inhibitor | VIM-2 inh | SUMO HTRF inh | HCV NS3 hel inh
Cc1cccc(S(=O)(=O)C(C#N)c2nc3ccccc3nc2N2CCOCC2)c1 (stereo unspecified) | 78* | 1 | 3 | -1 | 34 | 1
O=C(CNC(=O)c1ccc(Br)cc1)OCc1cc([N+](=O)[O-])cc2c1OCOC2 | 68* | 1 | 1 | -3 | -14 | -2
O=C(Cn1nnc(-c2cccs2)n1)NCc1ccco1 | 64* | -2 | 1 | 1 | 20 | -3
CCC1CCCCN1C(=O)Cn1c(=O)n(CCCC(=O)NCc2ccco2)c(=O)c2sccc21 (stereo unspecified) | 14 | -1 | -1 | 0 | 5 | 6
CS(=O)(=O)N1CCC(C(=O)NCc2ccc(Cl)cc2)CC1 | 33 | 0 | -3 | -3 | -18 | 8
Cc1ccc(-n2nnnc2SCC(=O)c2cc(C)n(-c3cc(C)on3)c2C)c(C)c1 | 75* | 15 | -2 | 0 | 26 | -4
Cc1cc2ncn(/N=C/c3ccc([N+](=O)[O-])o3)c2cc1C | 69* | -6 | -2 | -1 | 28 | 11
Cc1cc(C)c(C#N)c(Nc2cccc(C)c2C)n1 | 14 | -2 | -4 | 0 | 1 | -20
CC1=C(SCCC#N)S/C(=C2\SC(C)=C(SCCC#N)S2)S1 | 95* | 0 | -2 | 2 | 3 | 5
CC1(C)Cc2c(C#N)c(N)n(-c3ccccc3)c(=S)c2CO1 | 20 | 4 | -2 | -1 | 15 | -9
CCc1c(C)c(C#N)c2nc3ccccc3n2c1NCCOC | -20 | 0 | -2 | 5 | 18 | 5
CCOC(=O)CSc1nc2cc(C(=O)OC)ccc2c(=O)n1CCN1CCOCC1 | 70* | 1 | -2 | 0 | 20 | -15
Cc1cc(C)cc(NCc2cc3c(cc2[N+](=O)[O-])OCO3)c1 | 19 | 12 | -3 | -1 | 8 | 27
CC(=O)N1CCN(c2nc(-c3ccco3)c3c(c2C#N)CC(C)(C)SC3)CC1 | 86* | 30 | -1 | 0 | 16 | 23
O=C(Cn1cnc(S(=O)(=O)N2CCCCC2)c1)Nc1ccc(OC(F)(F)F)cc1 | 48 | -1 | -3 | 0 | -3 | -9
CS/C(Nc1cc(Cl)ccc1Cl)=C(/C#N)C(=O)c1ccco1 | 3 | 2 | -3 | -3 | -8 | 25
CCN1CCN(Cc2c(O)ccc3c2O/C(=C\c2ccc(C)cc2)C3=O)CC1 | -10 | -3 | 2 | 8.8* | 34 | -45
O=C(O)c1cc(-c2cccs2)nn1-c1cccc(Cl)c1 | 24 | 8 | -1 | -2 | 8 | 7
Cc1cc(C)c(C)c(C(=O)CSc2nnc(-c3ccc4[nH]c(C)c(C)c4c3)o2)c1C | 61* | 7 | 0 | -4 | -2 | 0

Screening results as filed in PubChem BioAssay.
